Data: the RNAGym collection of RNA variant scans (doi:10.1002/anie.201605470)

B1: Osa-1-4 twister ribozyme (parent)
chain: CCGCCUAACACUGCCAAUGCCGGUCCCAAGCCCGGAUAAAAGUGGAGGGGGCGG

Variants of: B1
Test: self-cleavage, relative activity (ratio to wild type); higher = more cleavage; co-transcriptional
How it was run: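 A DNA template for a 54-nucleotide Oryza sativa twister ribozyme was synthesised with 97 % wild-type base and 1 % of each other base at the 48 positions downstream of the cleavage site. It was transcribed in vitro for 2 h at 37 °C, allowing co-transcriptional self-cleavage, then reverse-transcribed with a template-switching oligonucleotide, PCR-amplified and deep-sequenced. Cleavage status was scored from reads with or without upstream sequence. Relative activity is fraction cleaved normalised to wild type.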

For CCGCCUCACACUGCCAAUGCCGGUCCCAAGCCCGGAUAAAAUUGGAGGGGGCGG [A7C G42U], which self-cleavage is on record?
The self-cleavage was 0.02.

For CCGCCUCACACUGCCAAUGCCGGUCCCAAGCCCGGAUAAAACUGGAGGGGGCGG [A7C G42C], which self-cleavage is on record?
The self-cleavage was 0.03.

For CCGCCUCACACUGCCAAUGCCGGUCCCAAGCCCGGAUAAAAAUGGAGGGGGCGG [A7C G42A], which self-cleavage is on record?
The self-cleavage was 0.04.

For CCGCCUGACACUGCCAAUGCCGGUCACAAGCCCGGAUAAAAGUGGAGGGGGCGG [A7G C26A], which self-cleavage is on record?
The self-cleavage was 0.04.

With CCGCCUGACACUGCCAAUGCCGGUCUCAAGCCCGGAUAAAAGUGGAGGGGGCGG [A7G C26U] as the variant, how does the self-cleavage read?
The self-cleavage was 0.13.

With CCGCCUGACACUGCCAAUGCCGGUCGCAAGCCCGGAUAAAAGUGGAGGGGGCGG [A7G C26G] as the variant, how does the self-cleavage read?
The self-cleavage was 0.19.

With CCGCCUGACACUGCCAAUGCCGGUCCCAAGCGCGGAUAAAAGUGGAGGGGGCGG [A7G C32G] as the variant, how does the self-cleavage read?
Its self-cleavage is 0.09.

With CCGCCUGACACUGCCAAUGCCGGUCCCAAGCACGGAUAAAAGUGGAGGGGGCGG [A7G C32A] as the variant, how does the self-cleavage read?
The self-cleavage was 0.05.

For CCGCCUGACACUGCCAAUGCCGGUCCCAAGCUCGGAUAAAAGUGGAGGGGGCGG [A7G C32U], which self-cleavage is on record?
Its self-cleavage is 0.08.

Which self-cleavage does the source give for CCGCCUCACACUGCCAAUGCCGGUCCCAAGCCCGGAUAAAAGUGAAGGGGGCGG [A7C G45A] here?
The self-cleavage was 0.03.

Which self-cleavage does the source give for CCGCCUCACACUGCCAAUGCCGGUCCCAAGCCCGGAUAAAAGUGUAGGGGGCGG [A7C G45U] here?
Its self-cleavage is 0.02.

For CCGCCUCACACUGCCAAUGCCGGUCCCAAGCCCGGAUAAAAGUGCAGGGGGCGG [A7C G45C], which self-cleavage is on record?
Its self-cleavage is 0.01.

For CCGCCUCACACUGCCAAUGCCGGUCCCAAGCCCGGAUAAAAGUUGAGGGGGCGG [A7C G44U], which self-cleavage is on record?
Its self-cleavage is 0.05.

With CCGCCUCACACUGCCAAUGCCGGUCCCAAGCCCGGAUAAAAGUAGAGGGGGCGG [A7C G44A] as the variant, how does the self-cleavage read?
The self-cleavage was 0.05.

With CCGCCUCACACUGCCAAUGCCGGUCCCAAGCCCGGAUAAAAGUCGAGGGGGCGG [A7C G44C] as the variant, how does the self-cleavage read?
Its self-cleavage is 0.05.

Which self-cleavage does the source give for CCGCCUGACACUGCCAAUGCCGGUCCAAAGCCCGGAUAAAAGUGGAGGGGGCGG [A7G C27A] here?
Its self-cleavage is 0.07.

Which self-cleavage does the source give for CCGCCUGACACUGCCAAUGCCGGUCCGAAGCCCGGAUAAAAGUGGAGGGGGCGG [A7G C27G] here?
Its self-cleavage is 0.07.

Which self-cleavage does the source give for CCGCCUGACACUGCCAAUGCCGGUCCUAAGCCCGGAUAAAAGUGGAGGGGGCGG [A7G C27U] here?
The self-cleavage was 0.1.

With CCGCCUGAAACUGCCAAUGCCGGUCCCAAGCCCGGAUAAAAGUGGAGGGGGCGG [A7G C9A] as the variant, how does the self-cleavage read?
Its self-cleavage is 0.11.

Which self-cleavage does the source give for CCGCCUGAGACUGCCAAUGCCGGUCCCAAGCCCGGAUAAAAGUGGAGGGGGCGG [A7G C9G] here?
The self-cleavage was 0.29.

With CCGCCUGAUACUGCCAAUGCCGGUCCCAAGCCCGGAUAAAAGUGGAGGGGGCGG [A7G C9U] as the variant, how does the self-cleavage read?
Its self-cleavage is 0.19.

With CCGCCUGACACUGCCAAUGCGGGUCCCAAGCCCGGAUAAAAGUGGAGGGGGCGG [A7G C21G] as the variant, how does the self-cleavage read?
Its self-cleavage is 0.03.

For CCGCCUGACACUGCCAAUGCUGGUCCCAAGCCCGGAUAAAAGUGGAGGGGGCGG [A7G C21U], which self-cleavage is on record?
Its self-cleavage is 0.23.

Which self-cleavage does the source give for CCGCCUGACACUGCCAAUGCAGGUCCCAAGCCCGGAUAAAAGUGGAGGGGGCGG [A7G C21A] here?
The self-cleavage was 0.1.

With CCGCCUGACAGUGCCAAUGCCGGUCCCAAGCCCGGAUAAAAGUGGAGGGGGCGG [A7G C11G] as the variant, how does the self-cleavage read?
Its self-cleavage is 0.1.

With CCGCCUGACAUUGCCAAUGCCGGUCCCAAGCCCGGAUAAAAGUGGAGGGGGCGG [A7G C11U] as the variant, how does the self-cleavage read?
The self-cleavage was 0.15.

With CCGCCUGACAAUGCCAAUGCCGGUCCCAAGCCCGGAUAAAAGUGGAGGGGGCGG [A7G C11A] as the variant, how does the self-cleavage read?
The self-cleavage was 0.13.

For CCGCCUCACACUGCCAAUGCCGGUCCCAAGCCCCGAUAAAAGUGGAGGGGGCGG [A7C G34C], which self-cleavage is on record?
The self-cleavage was 0.04.

Which self-cleavage does the source give for CCGCCUCACACUGCCAAUGCCGGUCCCAAGCCCUGAUAAAAGUGGAGGGGGCGG [A7C G34U] here?
The self-cleavage was 0.05.

For CCGCCUCACACUGCCAAUGCCGGUCCCAAGCCCAGAUAAAAGUGGAGGGGGCGG [A7C G34A], which self-cleavage is on record?
The self-cleavage was 0.03.

For CCGCCUCACACUGCCAAUGCCAGUCCCAAGCCCGGAUAAAAGUGGAGGGGGCGG [A7C G22A], which self-cleavage is on record?
Its self-cleavage is 0.07.

With CCGCCUCACACUGCCAAUGCCUGUCCCAAGCCCGGAUAAAAGUGGAGGGGGCGG [A7C G22U] as the variant, how does the self-cleavage read?
Its self-cleavage is 0.04.

For CCGCCUCACACUGCCAAUGCCCGUCCCAAGCCCGGAUAAAAGUGGAGGGGGCGG [A7C G22C], which self-cleavage is on record?
Its self-cleavage is 0.02.

With CCGCCUGACACUGCCAAUGCCGGUGCCAAGCCCGGAUAAAAGUGGAGGGGGCGG [A7G C25G] as the variant, how does the self-cleavage read?
The self-cleavage was 0.06.

For CCGCCUGACACUGCCAAUGCCGGUUCCAAGCCCGGAUAAAAGUGGAGGGGGCGG [A7G C25U], which self-cleavage is on record?
Its self-cleavage is 0.17.

For CCGCCUGACACUGCCAAUGCCGGUACCAAGCCCGGAUAAAAGUGGAGGGGGCGG [A7G C25A], which self-cleavage is on record?
Its self-cleavage is 0.05.

For CCGCCUCACACGGCCAAUGCCGGUCCCAAGCCCGGAUAAAAGUGGAGGGGGCGG [A7C U12G], which self-cleavage is on record?
Its self-cleavage is 0.09.

Which self-cleavage does the source give for CCGCCUCACACAGCCAAUGCCGGUCCCAAGCCCGGAUAAAAGUGGAGGGGGCGG [A7C U12A] here?
Its self-cleavage is 0.05.

Which self-cleavage does the source give for CCGCCUCACACCGCCAAUGCCGGUCCCAAGCCCGGAUAAAAGUGGAGGGGGCGG [A7C U12C] here?
Its self-cleavage is 0.04.

With CCGCCUCACACUGCCAAUGCCGGUCCCAAGCCCGGAUAAAAGUGGAGGGGGCAG [A7C G53A] as the variant, how does the self-cleavage read?
Its self-cleavage is 0.06.

With CCGCCUCACACUGCCAAUGCCGGUCCCAAGCCCGGAUAAAAGUGGAGGGGGCCG [A7C G53C] as the variant, how does the self-cleavage read?
Its self-cleavage is 0.01.

For CCGCCUCACACUGCCAAUGCCGGUCCCAAGCCCGGAUAAAAGUGGAGGGGGCUG [A7C G53U], which self-cleavage is on record?
Its self-cleavage is 0.03.

Which self-cleavage does the source give for CCGCCUCACACUGCCAAUGCCGGCCCCAAGCCCGGAUAAAAGUGGAGGGGGCGG [A7C U24C] here?
Its self-cleavage is 0.03.

Which self-cleavage does the source give for CCGCCUCACACUGCCAAUGCCGGACCCAAGCCCGGAUAAAAGUGGAGGGGGCGG [A7C U24A] here?
Its self-cleavage is 0.04.

For CCGCCUCACACUGCCAAUGCCGGGCCCAAGCCCGGAUAAAAGUGGAGGGGGCGG [A7C U24G], which self-cleavage is on record?
Its self-cleavage is 0.01.

Which self-cleavage does the source give for CCGCCUCACACUGCCAAUGCCGGUCCCAAGCCCGGAUAAAAGUGGAGCGGGCGG [A7C G48C] here?
Its self-cleavage is 0.02.

Which self-cleavage does the source give for CCGCCUCACACUGCCAAUGCCGGUCCCAAGCCCGGAUAAAAGUGGAGUGGGCGG [A7C G48U] here?
Its self-cleavage is 0.01.

With CCGCCUCACACUGCCAAUGCCGGUCCCAAGCCCGGAUAAAAGUGGAGAGGGCGG [A7C G48A] as the variant, how does the self-cleavage read?
Its self-cleavage is 0.02.
